Source: PubChem
GASC1 inh: inhibitors of human demethylase GASC-1 KDM4C | Q9H3R0 | GST-KDM4C 2-372, H3K9me3 peptide, LANCE TR-FRET | inhibition, % at 12.5 µM | 0.15% of 96,000 active;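 active = mean replicate inhibition above about 25%, with at least 55% of replicates also reaching it, limit read from the data, passing the limit was not always enough; inconclusive = only one of those two conditions met; inactive = neither condition met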
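System: N-terminal GST-fused human GASC-1 (KDM4C) fragment, residues 2-372; amount: enzyme final amount 10 nM; incubation: reaction 30 min RT, detection step 1 h RT; medium: HEPES buffer, pH 7.5, plus ascorbate; technique: LANCE TR-FRET, Eu antibody, ULight-streptavidin, EDTA, ex 340 nm, em 618/671 nm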
T cruzi growth: inhibitors of T. cruzi proliferation | T. cruzi beta-gal in NIH3T3, GalScreen luminescence, 90 h | inhibition, % at 8.34 µM | 5.9% of 77,000 active;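 active = mean inhibition above about 93%, with at least 55% of replicates each passing it, limit read from the data, passing the limit was not always enough; inconclusive = only one of those two conditions holds; inactive = neither condition holds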
IDH1 R132H inh: IDH1 R132H (human) inhibition | O75874 | IDH1 R132H reductase, diaphorase/resazurin fluorescence, 60 min | inhibition, % at 10 µM | 0.18% of 70,000 active; in the data active = inhibition above about 34%; inconclusive = no clear call, values can overlap the other calls; inactive = below about 11%
Target sequence (O75874 whole entry R132H): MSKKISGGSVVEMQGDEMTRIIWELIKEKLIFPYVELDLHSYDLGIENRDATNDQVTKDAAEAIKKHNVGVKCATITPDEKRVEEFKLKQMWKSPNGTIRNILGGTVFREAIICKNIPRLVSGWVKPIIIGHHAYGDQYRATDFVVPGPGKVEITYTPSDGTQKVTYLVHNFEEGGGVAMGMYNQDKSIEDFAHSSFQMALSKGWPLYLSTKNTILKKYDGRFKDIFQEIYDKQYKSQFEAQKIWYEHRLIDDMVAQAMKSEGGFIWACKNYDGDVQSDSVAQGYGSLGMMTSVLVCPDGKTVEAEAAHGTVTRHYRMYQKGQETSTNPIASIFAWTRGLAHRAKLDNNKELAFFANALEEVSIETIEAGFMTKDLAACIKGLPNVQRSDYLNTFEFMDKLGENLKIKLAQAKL
Pf Dd2 inh: P. falciparum Dd2 growth inhibition. activity change, % at 10 µM. 2.3% of 94,000 active. SYBR Green, 72 h; stronger effect = lower value; in the data active = activity change below about -80%; inconclusive = no clear call, values can overlap the other calls
Of the large screens only hits and unclear results are named; the others gave an inactive call. Rows were chosen to be rich in hits. Some 5.8% of all compounds tested hit in one or more screens of this group.

C[C@@H]1CCCCO[C@H](CN(C)C(=O)Nc2ccc(F)cc2)[C@H](C)CN([C@H](C)CO)C(=O)c2cc(NS(=O)(=O)c3cccs3)ccc2O1	Pf Dd2 inh -86.4 (no result: IDH1 R132H inh)
C[C@@H]1CN([C@H](C)CO)C(=O)c2cccc(NC(=O)CCCCCC(=O)Nc3ccccc3N)c2O[C@@H]1CN(C)C	none (no result: T cruzi growth)
Cc1noc(C)c1S(=O)(=O)N(C)C[C@@H]1OCCCC[C@H](C)Oc2ccc(NC(=O)Nc3ccccc3)cc2C(=O)N([C@H](C)CO)C[C@H]1C	Pf Dd2 inh -83.0 (no result: T cruzi growth)
Cc1cccc(NC(=O)c2ccc(OCC(=O)Nc3ccc(Cl)c(Cl)c3)cc2)c1C	none (no result: GASC1 inh, T cruzi growth, Pf Dd2 inh)
C[C@@H]1CCCCO[C@H](CN(C)C(=O)Nc2ccccc2)[C@@H](C)CN([C@H](C)CO)C(=O)c2cc(NS(=O)(=O)c3ccc(Cl)cc3)ccc2O1	none
C[C@H]1CN([C@@H](C)CO)C(=O)c2cc(NC(=O)Nc3ccc(F)cc3)ccc2O[C@H]1CN(C)Cc1ccc(C(=O)Nc2ccccc2N)cc1	none
Cc1ccc(S(=O)(=O)N(C)CC(=O)Nc2cccc(C#N)c2)cc1	none (no result: GASC1 inh, T cruzi growth, Pf Dd2 inh)
O=C(CSc1nc(O)cc(=O)[nH]1)Nc1ccccc1	none (no result: GASC1 inh, T cruzi growth, Pf Dd2 inh)
CC(C)(C)[S@@](=O)N1Cc2cc(C(=O)NCCc3ccncc3)nc(-c3cccc(-c4ccccc4)c3)c2[C@H]1CCO	Pf Dd2 inh -85 (no result: T cruzi growth, IDH1 R132H inh)
COc1cc(NS(=O)(=O)c2ccccc2[N+](=O)[O-])c(OC)cc1Cl	none (no result: GASC1 inh, T cruzi growth, Pf Dd2 inh)
CN1C[C@@H](O)COC[C@H]2O[C@@H](CC(=O)N3CCN(c4ccccc4)CC3)CC[C@@H]21	none (no result: IDH1 R132H inh)
NC(=O)c1ccc(NCc2cccnc2)c([N+](=O)[O-])c1	none (no result: GASC1 inh, T cruzi growth, Pf Dd2 inh)
O=S(=O)(N[C@H]1CC[C@H](CCn2cc(Cc3ccccc3)nn2)O[C@H]1CO)c1ccccc1F	GASC1 inh 34
COc1ccc2c3c([nH]c2c1)[C@@H](CO)N(Cc1cccc(F)c1)CC31CCN(C(C)=O)CC1	Pf Dd2 inh -93 (no result: T cruzi growth, IDH1 R132H inh)
COc1ccc(CN2CC3(CCN(C(=O)c4ccccc4)CC3)c3c([nH]c4cc(OC)ccc34)[C@@H]2CO)cc1	Pf Dd2 inh -88 (no result: T cruzi growth, IDH1 R132H inh)
COc1ccc(NC(=O)N(C)C[C@@H]2Oc3cc(C#CCC(C)C)ccc3S(=O)(=O)N([C@@H](C)CO)C[C@H]2C)cc1	none
C[C@H](CO)N1C[C@H](C)[C@H](CN(C)Cc2ccc(C(=O)Nc3ccccc3N)cc2)Oc2ccc(NC(=O)CCC(F)(F)F)cc2C1=O	Pf Dd2 inh -80.6 (no result: IDH1 R132H inh)
COc1cccc2c1NC1CC(C)CCC1C2(C)C (centres undefined)	none (no result: GASC1 inh, T cruzi growth, Pf Dd2 inh)
C[C@H]1CN([C@@H](C)CO)C(=O)Cc2cc(NC(=O)Nc3ccc(F)cc3)ccc2O[C@H]1CN(C)Cc1ccc(C(=O)Nc2ccccc2N)cc1	Pf Dd2 inh -83 (no result: T cruzi growth)
COc1ccc(C#Cc2ccc3c(c2)O[C@@H](CN(C)S(=O)(=O)c2ccccc2F)[C@H](C)CN([C@@H](C)CO)S3(=O)=O)cc1	Pf Dd2 inh -82 (no result: T cruzi growth)
O=C(N/N=C/c1ccccc1)c1ccccn1	none (no result: GASC1 inh, T cruzi growth, Pf Dd2 inh)
C/C=C/c1ccc([C@@H]2[C@H](CO)N(CC3CC3)C23CN(C(=O)c2ccc4c(c2)OCO4)C3)cc1	Pf Dd2 inh -82.5 (no result: T cruzi growth, IDH1 R132H inh)
C[C@@H]1CN([C@H](C)CO)C(=O)Cc2cc(NS(C)(=O)=O)ccc2O[C@H]1CN(C)Cc1ccc(C(F)(F)F)cc1	none
C[C@@H]1CN([C@@H](C)CO)C(=O)c2cc(NC(=O)C3CC3)ccc2O[C@@H]1CN(C)Cc1ccc(C(=O)Nc2ccccc2N)cc1	none
O=C(Nc1ccc(Cl)cc1)N[C@H]1CC[C@H](CCNC(=O)c2ccccc2F)O[C@H]1CO	GASC1 inh 40, IDH1 R132H inh 43
O=C(CSc1nnc(-c2ccccc2Cl)n1-c1ccccc1)Nc1ccccc1Cl	none (no result: GASC1 inh, T cruzi growth, Pf Dd2 inh)
CO[C@@H]1CN(C)C(=O)c2cc(NC(=O)c3nc4ccccc4s3)ccc2OC[C@H](C)NC[C@H]1C	Pf Dd2 inh -84.5
C[C@@H]1CN([C@@H](C)CO)C(=O)Cc2cc(NC(=O)Nc3ccc(F)cc3)ccc2O[C@H]1CN(C)Cc1ccccc1	Pf Dd2 inh -85
COc1ccc(CN2CC3(CCN(C(=O)Cc4ccncc4)CC3)c3c([nH]c4cc(OC)ccc34)[C@@H]2CO)cc1	Pf Dd2 inh -86 (no result: T cruzi growth, IDH1 R132H inh)
C[C@@H]1CCCCO[C@H](CN(C)CC2CC2)[C@H](C)CN([C@@H](C)CO)C(=O)c2cc(NC(=O)Nc3ccc(C(F)(F)F)cc3)ccc2O1	Pf Dd2 inh -80 (no result: IDH1 R132H inh)
Cc1ccc(NC(=O)CSc2ncccn2)cc1Cl	none (no result: GASC1 inh, T cruzi growth, Pf Dd2 inh)
O=S(=O)(N[C@H]1CC[C@@H](CCn2cc(C3(O)CCCC3)nn2)O[C@@H]1CO)c1ccc(F)cc1	GASC1 inh 36
C[C@@H]1CN([C@@H](C)CO)C(=O)c2cc(-c3ccc(C#N)cc3)cnc2O[C@@H]1CN(C)C(=O)Nc1ccccc1	GASC1 inh 32.7
C[C@@H]1CN([C@@H](C)CO)C(=O)c2cccc(NC(=O)c3nc4ccccc4s3)c2O[C@H]1CN(C)C(=O)NC1CCCCC1	Pf Dd2 inh -88.7
C[C@H](CO)N1C[C@H](C)[C@H](CN(C)Cc2ccc(C(F)(F)F)cc2)Oc2c(NC(=O)CCCCCC(=O)Nc3ccccc3N)cccc2C1=O	Pf Dd2 inh -86 (no result: T cruzi growth)
CO[C@@H]1CN(C)C(=O)c2ccc(NC(=O)c3nc4ccccc4s3)cc2OC[C@H](C)N(Cc2ccncc2)C[C@@H]1C	Pf Dd2 inh -95.9 (no result: T cruzi growth)
COc1ccc2c3c([nH]c2c1)[C@@H](CO)N(C(=O)CN(C)C)CC31CN(CC2CCCC2)C1	Pf Dd2 inh -86.3 (no result: T cruzi growth, IDH1 R132H inh)
O=C(N/N=C/c1cn(Cc2ccccc2)c2ccccc12)c1ccccn1	none (no result: GASC1 inh, T cruzi growth, Pf Dd2 inh)
CO[C@@H]1CN(C)C(=O)c2ccc(NC(=O)c3ccc(-c4ccccc4)cc3)cc2OC[C@@H](C)NC[C@@H]1C	Pf Dd2 inh -85.5 (no result: T cruzi growth, IDH1 R132H inh)
CCCN(C)C[C@H]1OCCCC[C@@H](C)Oc2ccc(NC(=O)Nc3ccc4c(c3)OCO4)cc2C(=O)N([C@H](C)CO)C[C@@H]1C	Pf Dd2 inh -86 (no result: IDH1 R132H inh)
C[C@@H]1CCCCO[C@H](CN(C)C(=O)Nc2ccc(C(F)(F)F)cc2)[C@H](C)CN([C@@H](C)CO)C(=O)c2cc(NC(=O)C3CCCCC3)ccc2O1	Pf Dd2 inh -83.2 (no result: IDH1 R132H inh)
Cc1ccc(S(=O)(=O)N2C(=O)CCC2C(=O)Nc2cc(C(F)(F)F)ccc2Cl)cc1 (centres undefined)	none (no result: GASC1 inh, T cruzi growth, Pf Dd2 inh)
C[C@@H]1CN([C@H](C)CO)C(=O)c2cccc(NC(=O)c3nc4ccccc4s3)c2O[C@H]1CN(C)C(=O)NC1CCCCC1	Pf Dd2 inh -89.5 (no result: IDH1 R132H inh)
C[C@@H]1CCCCO[C@@H](CN(C)C(=O)Nc2cccc3ccccc23)[C@@H](C)CN([C@@H](C)CO)C(=O)c2cc(NC(=O)Cc3ccccc3)ccc2O1	Pf Dd2 inh -91.9 (no result: T cruzi growth)
